Measured values collected from several papers.
Each line is one published result; the experiments were not run side by side.
Target: Tyrosine-protein kinase FRK (FRK, Homo sapiens, UniProt P42685)

SMILES	assay	setting	quantity	value
N#CC1(c2ccccn2)CCN(Cc2cc(C(=O)O)c(=O)n3ccccc23)CC1	cell-free assay, competition with immobilised ligand	1 µM	remaining binding	100%
COc1ncccc1-c1cnn2ccc(N3CCN(C(=O)OC(C)C)CC3)nc12	binding, competition with immobilised ligand	1 µM	remaining binding	63%
Cn1cc(-c2cccc(N3CCc4c(sc5c4CC(C)(C)C5)C3=O)c2CO)cc(Nc2ccncn2)c1=O	enzyme activity, inhibitor	1 µM	inhibition	9%
COc1cc(Nc2ncc(F)c(Nc3ccc4c(n3)NC(=O)C(C)(C)O4)n2)cc(OC)c1OC	binding, competition with immobilised ligand	10 µM	inhibition	96%
Cn1cncc1[C@](O)(COc1ccc(C#N)cc1-c1ccc(OC(F)(F)F)cc1)c1ccc(C#N)cc1	cell-free assay, competition with immobilised ligand	1 µM	remaining binding	100%
O=c1[nH]c2ccccc2n1C1CCN(Cc2ccc(-c3[nH]c4cc5ncnc5cc4nc3-c3ccccc3)cc2)CC1	cell-free assay	0.5 µM	remaining signal	102%
Nc1ncc(-c2nc(N3CCOCC3)nc(N3CCOCC3)n2)c(C(F)F)n1	binding, competition with immobilised ligand	10 µM	remaining binding	100%
Cc1nn(C)cc1-c1nc2c(N3CCN(Cc4ccc(Cl)cc4)CC3)c(Cl)cnc2[nH]1	binding, competition with immobilised ligand	1 µM	remaining binding	100%
CC(C)(C)c1cc(C=C(C#N)C#N)cc(Br)c1O	enzyme activity, inhibitor	0.5 µM	remaining activity	99.3%
Cn1cc(-c2cc(F)cc(N3CCn4c(cc5c4CCCC5)C3=O)c2CO)cc(Nc2ccc(N3CCN(C4COC4)CC3)cn2)c1=O	enzyme activity, inhibitor	0.1 µM	inhibition	15%
